The values below come from ChEMBL document CHEMBL1121953, “Carbon-7 substituted actinomycin D analogues as improved antitumor agents: synthesis and DNA-binding and biological properties” (J Med Chem, 1982).

A short description of data set [1]: In vitro growth inhibitory activity for effect on melting temperature of DNA was determined. The gist of the method: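 DNA thermal denaturation; ΔTm = Tm of DNA-drug complex minus Tm of DNA. Drug 1.4×10⁻⁴ M, DNA (P) 1.4×10⁻³ M in 0.01 M phosphate buffer pH 7.0 with 5×10⁻³ M EDTA and 5% dimethyl sulfoxide.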
Data set [2] relates to P388. The data set is described as follows: Antitumor activity against P-388 lymphocytic leukemia in CDF1 hybrid male mice measured as percent increase in lifespan(0.062 mg/kg),ip. The data set is classed as functional, Mus musculus. In outline: (§1)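 Male CDF1 mice (18-23 g) were inoculated ip with 10⁶ P-388 cells on day 0. Drug was given ip in 10% dimethyl sulfoxide-saline on days 1, 5 and 9. Test solutions were kept at 0-4 °C, protected from light, and checked periodically for stability and homogeneity by TLC and HPLC. Read-out was survival, median survival time, increase in life span and tumor-free cures per 7 animals.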

Data set [3] relates to P388. Description: Number of mice with P-388 lymphocytic leukemia cured( 0.125 mg/kg),ip.; 1/7. The data set is classed as functional, Mus musculus.
Data set [4] relates to P388. Description: Antitumor activity against P-388 lymphocytic leukemia in CDF1 hybrid male mice measured as percent increase in lifespan( 0.125 mg/kg),ip. In kind it is functional. The settings on record: Mus musculus. In outline: as §1
Data set [5] relates to P388. The data set is described as follows: Number of mice with P-388 lymphocytic leukemia cured( 0.250 mg/kg),ip; 0/7. The data set is classed as functional, Mus musculus. The following applies: dose 0.25 mg/kg.
Data set [6] has as its system P388. Description: Antitumor activity against P-388 lymphocytic leukemia in CDF1 hybrid male mice measured as median survival time ( 0.375 mg/kg),ip. In kind it is functional, Mus musculus. In outline:
as §1

The test system of data set [7] is P388. The data set is described as follows: Maximum tolerated dose was determined compared to 7-(2,3-Epoxypropoxy)-actinomycin D against P-388 leukemia in mice(3 days). The data set is classed as functional, Mus musculus. The gist of the method:
(§2)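 Tumor-free male CDF1 mice (18-23 g) received a broad dose range ip in 10% dimethyl sulfoxide-saline, either on days 1, 5, 9 (three injections) or on 4 successive days (qd 1-4). Deaths were recorded over 21 days. MTD was the dose lethal to 10% (LD10), taken from a plot of log dose vs percent mortality. Average of two experiments.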

For data set [8], the species on record is Homo sapiens. Description: In vitro growth inhibitory activity against human lymphoblastic leukemia cells. In kind it is functional. The following applies: read-out: ID50 (the source's name). The gist of the method: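 CCRF-CEM human lymphoblastic leukemia cells in log-phase growth; compounds dissolved in Me₂SO, final growth medium 1% Me₂SO.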
The test system of data set [9] is P388. The data set is described as follows: Minimum effective dose was determined compared to 7-(2,3-Epoxypropoxy)-actinomycin D against P-388 leukemia in mice(3 days). More on the design: unit: mg/kg. The data set is classed as functional, Mus musculus. The gist of the method:
(§3)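 MED was the dose (mg/kg) giving a 40% increase in life span over control in mice bearing ip P-388 leukemia. Drug was given ip in 10% dimethyl sulfoxide-saline on a q4d 1, 5, 9 (three injections) or qd 1-4 (four injections) schedule.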

Data set [10] concerns P388. The data set is described as follows: Number of mice with P-388 lymphocytic leukemia cured.( 0.062 mg/kg),ip; 0/7. The data set is classed as functional, Mus musculus.
For data set [11], the system named is P388. Description: Antitumor activity against P-388 lymphocytic leukemia in CDF1 hybrid male mice measured as median survival time (0.062 mg/kg),ip. In kind it is functional, Mus musculus. The gist of the method: as §1
Data set [12] can be described thus: Therapeutic Index measured as the MTD/MED ratio compared to that of compound 4. The settings on record: read-out: Therapeutic index. The gist of the method:
(§4)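 Therapeutic index is MTD/MED, with ip dosing in 10% dimethyl sulfoxide-saline on a qd 1-4 or q4d 1, 5, 9 schedule. MED is the dose giving a 40% increase in life span over control in P-388-bearing mice. MTD is the LD10 in tumor-free male CDF1 mice (18-23 g) over 21 days, read from a log dose vs. percent mortality plot and averaged over 2-3 experiments.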

Data set [13] relates to P388. Description: Number of mice with P-388 lymphocytic leukemia cured( 0.031 mg/kg),ip; 0/7. In kind it is functional, Mus musculus.
In data set [14] the test system is P388. The data set is described as follows: Antitumor activity against P-388 lymphocytic leukemia in CDF1 hybrid male mice measured as median survival time (0.25 mg/kg),ip. The data set is classed as functional, Mus musculus. In outline:
as §1

Data set [15] relates to P388. The data set is described as follows: Antitumor activity against P-388 lymphocytic leukemia in CDF1 hybrid male mice measured as median survival time (0.125 mg/kg),ip. In kind it is functional, Mus musculus. In outline: as §1
In data set [16] the test system is P388. Description: Antitumor activity against P-388 lymphocytic leukemia in CDF1 hybrid male mice measured as percent increase in lifespan( 0.250 mg/kg),ip. In kind it is functional. The following applies: Mus musculus. The gist of the method:
as §1

Data set [17] deals with P388. Description: Antitumor activity against P-388 lymphocytic leukemia in CDF1 hybrid male mice measured as percent increase in lifespan( 0.031 mg/kg),ip. The data set is classed as functional. The settings on record: Mus musculus. The gist of the method:
as §1

The subject of data set [18] is P388. The data set is described as follows: Maximum tolerated dose was determined compared to 7-(2,3-Epoxypropoxy)-actinomycin D against P-388 leukemia in mice(4 days). In kind it is functional, Mus musculus. In outline: as §2
Data set [19] has as its system P388. The data set is described as follows: Antitumor activity against P-388 lymphocytic leukemia in CDF1 hybrid male mice measured as median survival time (0.031 mg/kg),ip. In kind it is functional, Mus musculus. The gist of the method:
as §1

The subject of data set [20] is P388. Description: Minimum effective dose was determined compared to 7-(2,3-Epoxypropoxy)-actinomycin D against P-388 leukemia in mice(4 days). The data set is classed as functional, Mus musculus. The gist of the method: as §3
Data set [21] is described as follows: Therapeutic Index measured as the MTD/MED ratio compared to that of compound 3. The settings on record: read-out: Therapeutic index. The gist of the method:
as §4

Data set [22] deals with P388. Description: Antitumor activity against P-388 lymphocytic leukemia in CDF1 hybrid male mice measured as percent increase in lifespan(0.6 mg/kg),ip. In kind it is functional, Mus musculus. In outline: as §1
Data set [23] concerns P388. The data set is described as follows: Antitumor activity against P-388 lymphocytic leukemia in CDF1 hybrid male mice measured as median survival time ( 0.6 mg/kg),ip. The data set is classed as functional, Mus musculus. In outline: as §1
In data set [24] the test system is P388. The data set is described as follows: Number of mice with P-388 lymphocytic leukemia cured( 0.15 mg/kg),ip.; 0/7. In kind it is functional, Mus musculus. In outline:
as §1

For data set [25], the system named is P388. The data set is described as follows: Number of mice with P-388 lymphocytic leukemia cured( 0.6 mg/kg),ip; 1/7. In kind it is functional, Mus musculus. The gist of the method:
as §1

The subject of data set [26] is P388. The data set is described as follows: Number of mice with P-388 lymphocytic leukemia cured( 1.2 mg/kg),ip; 0/7. The data set is classed as functional, Mus musculus. The gist of the method: as §1
For data set [27], the system named is P388. The data set is described as follows: Antitumor activity against P-388 lymphocytic leukemia in CDF1 hybrid male mice measured as median survival time ( 1.2 mg/kg),ip. The data set is classed as functional, Mus musculus. The gist of the method:
as §1

Data set [28] has as its system P388. The data set is described as follows: Antitumor activity against P-388 lymphocytic leukemia in CDF1 hybrid male mice measured as median survival time ( 1.8 mg/kg),ip. The data set is classed as functional, Mus musculus. In outline:
as §1

For data set [29], the system named is P388. The data set is described as follows: Number of mice with P-388 lymphocytic leukemia cured( 0.3 mg/kg),ip; 2/7. In kind it is functional, Mus musculus. In outline:
as §1

The test system of data set [30] is P388. The data set is described as follows: Antitumor activity against P-388 lymphocytic leukemia in CDF1 hybrid male mice measured as median survival time ( 0.15 mg/kg),ip. In kind it is functional, Mus musculus. The gist of the method:
as §1

Data set [31] relates to P388. The data set is described as follows: Antitumor activity against P-388 lymphocytic leukemia in CDF1 hybrid male mice measured as median survival time ( 0.3 mg/kg),ip. The data set is classed as functional, Mus musculus. In outline:
as §1

Data set [32] concerns P388. The data set is described as follows: Antitumor activity against P-388 lymphocytic leukemia in CDF1 hybrid male mice measured as percent increase in lifespan(0.3 mg/kg),ip. In kind it is functional, Mus musculus. In outline: as §1
Data set [33] relates to P388. Description: Antitumor activity against P-388 lymphocytic leukemia in CDF1 hybrid male mice measured as percent increase in lifespan( 1.2 mg/kg),ip. The data set is classed as functional. The settings on record: Mus musculus. The gist of the method:
as §1

Data set [34] deals with P388. Description: Antitumor activity against P-388 lymphocytic leukemia in CDF1 hybrid male mice measured as percent increase in lifespan(0.15 mg/kg),ip. The data set is classed as functional, Mus musculus. The gist of the method:
as §1

Data set [35] relates to P388. Description: Antitumor activity against P-388 lymphocytic leukemia in CDF1 hybrid male mice measured as percent increase in lifespan( 1.8 mg/kg),ip. The data set is classed as functional. The following applies: Mus musculus. The gist of the method: as §1
In data set [36] the test system is P388. Description: Number of mice with P-388 lymphocytic leukemia cured.( 1.8 mg/kg),ip; 0/7. In kind it is functional, Mus musculus.

The ILS is the gain in survival time of treated over control animals, in per cent.

Each structure is given as a SMILES string. Converted amounts (≈) assume the structure as drawn. *1 amine or outer side, *2 acyl side, *3 side chain or, on linkers, in order; H or OH if unused. Where a SMILES comes first, the peptide text is derived from it. Bridges are numbered along the chain shown (N, C = ends). Roman numbers before positions name the chains, in order. [ ]: non-standard residue; d: D form. Actinocin(9to1) = Cc1c2oc3c(C)ccc(C(=O)[*:1])c3nc-2c(C(=O)[*:2])c(N)c1=O; NMeV = CN[C@H](C(=O)O)C(C)C; Sar = CNCC(=O)O

Regarding `Cc1c2oc3c(C)ccc(C(=O)N[C@@H]4C(=O)N[C@H](C(C)C)C(=O)N5CCC[C@H]5C(=O)N(C)CC(=O)N(C)[C@@H](C(C)C)C(=O)O[C@@H]4C)c3nc-2c(C(=O)N[C@@H]2C(=O)N[C@H](C(C)C)C(=O)N3CCC[C@H]3C(=O)N(C)CC(=O)N(C)[C@@H](C(C)C)C(=O)O[C@@H]2C)c(N)c1=O` [DACTINOMYCIN] (I: T[dV]P[Sar][NMeV] / II: T[dV]P[Sar][NMeV]; ester I:1-I:C, II:1-II:C; linker I:N-II:N via Actinocin(9to1)), the DNA melting temperature shift (ΔTm) in data set [1] came to 7.1 °C. The ILS in data set [2] is reported as 45%. Also, the Cure in data set [3] came out at 1; in data set [5], 0; in data set [10] it was 0; in data set [13], 0. Further, the ILS at 0.125 mg/kg in data set [4] came to 136%. Moreover, the MST came to 9 days in data set [6]; 16 days in data set [11]; 17 days in data set [14]; 26 days in [15]; 13 days in data set [19]. Besides, the MTD is listed as 0.25 in data set [7] and 0.15 in data set [18]. In addition, the IC50 in [8] was determined as 0.06 µg/mL (≈ 0.0478 µM). The MED in [9] is 0.0625; in data set [20], 0.05. The results for the selectivity ratio in data set [12] and in data set [21] were 3 and 4, respectively. In data set [16], this molecule returned an ILS at 0.25 mg/kg of 55%. Further, in [17], the ILS at 0.031 mg/kg came to 18%.

`Cc1c2oc3c(C)c(OCC(O)CO)cc(C(=O)N[C@@H]4C(=O)N[C@H](C(C)C)C(=O)N5CCC[C@H]5C(=O)N(C)CC(=O)N(C)[C@@H](C(C)C)C(=O)O[C@@H]4C)c3nc-2c(C(=O)N[C@@H]2C(=O)N[C@H](C(C)C)C(=O)N3CCC[C@H]3C(=O)N(C)CC(=O)N(C)[C@@H](C(C)C)C(=O)O[C@@H]2C)c(N)c1=O` (stereo partly specified): the ILS is reported as 136% in data set [22], 82% in data set [32] and 45% in [34]. For the same molecule, the MST amounted to 25 days in [23]; 32 days in data set [27]; 15 days in data set [28]; 16 days in data set [30]; 20 days in data set [31]. The Cure in data set [24] worked out at 0; in data set [25], 1; in data set [26] it was 0; in data set [29], 2; in data set [36] it was 0. Moreover, the MTD in [7] is on record as 1.8; in data set [18] it was 1.4. For the same molecule, in data set [8], the IC50 is 0.085 µg/mL (≈ 0.0632 µM). Besides, the MED is reported as 0.15 in data set [9] and 0.125 in [20]. Moreover, in [33], the ILS at 1.2 mg/kg was 191%. This molecule came in with an ILS at 1.8 mg/kg in data set [35] of 36%.
